Measured values taken from ChEMBL document CHEMBL3259783, “Inhibitory effects of novel synthetic methimazole derivatives on mushroom tyrosinase and melanogenesis” (Bioorg Med Chem, 2014).
Active and inactive are the calls of the source. The rule behind the calls is not given here.

Columns and labels:
[1] = molecular target: T1, Tyrosinase (Agaricus bisporus) (UniProt O42713); experiment: (§1) Inhibition of mushroom tyrosinase-mediated L-tyrosine hydroxylation after 30 mins by ELISA
T1 sequence (whole entry): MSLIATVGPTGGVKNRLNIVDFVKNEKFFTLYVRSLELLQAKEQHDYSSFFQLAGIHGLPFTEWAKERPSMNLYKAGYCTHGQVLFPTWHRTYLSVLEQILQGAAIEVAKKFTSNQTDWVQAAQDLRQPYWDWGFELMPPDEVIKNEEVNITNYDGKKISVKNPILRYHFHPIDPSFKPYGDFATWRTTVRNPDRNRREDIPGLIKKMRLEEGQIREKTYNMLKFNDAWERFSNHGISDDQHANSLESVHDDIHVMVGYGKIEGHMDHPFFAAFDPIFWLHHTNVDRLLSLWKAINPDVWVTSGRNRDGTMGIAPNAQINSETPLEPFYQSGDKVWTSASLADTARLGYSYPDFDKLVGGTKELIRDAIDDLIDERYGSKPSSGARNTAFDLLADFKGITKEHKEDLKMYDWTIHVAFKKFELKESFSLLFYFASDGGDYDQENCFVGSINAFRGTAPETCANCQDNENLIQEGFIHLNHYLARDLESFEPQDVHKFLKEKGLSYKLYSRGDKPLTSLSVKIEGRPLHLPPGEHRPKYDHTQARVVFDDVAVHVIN
How it was run: (§2)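 Mushroom tyrosinase with L-tyrosine substrate; dipotassium hydrogen phosphate buffer as vehicle control. Mixture held 25 °C for 30 min, dopachrome read at 475 nm. Inhibition % = (1 − ABSsample/ABScontrol) × 100. IC50 from regression of the dose–response curve; triplicate, mean ± SD of 3 independent runs.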

Tyrosinase [2] = molecular target: T2, Tyrosinase (Agaricus bisporus, UniProt O42713); experiment: as §1; how it was run: as §2
T2 sequence (O42713 whole entry): T1 sequence (whole entry)

Tyrosinase [3] = molecular target: T2, Tyrosinase; experiment: Mixed-type inhibition of mushroom tyrosinase-mediated L-tyrosine oxidation assessed as enzyme-inhibitor complex after 10 mins by Lineweaver-Burk plot analysis
[4] = molecular target: T1, Tyrosinase (Agaricus bisporus); experiment: Mixed-type inhibition of mushroom tyrosinase-mediated L-tyrosine oxidation assessed as enzyme-substrate-inhibitor complex after 10 mins by Lineweaver-Burk plot analysis
[5] = Cytotoxicity against mouse B16/F10 cells at 1 mM after 24 hrs by MTT assay; assay type: cell-based; settings: b16-f10, 24 h, 1000 µM
How it was run: (§3)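 B16/F10 cells in DMEM with 10% FBS, penicillin, streptomycin and amphotericin at 37 °C, 5% CO2. Seeded 3 × 10^4 per well, adhered 24 h, exposed to 1 or 2 mM compound in fresh DMEM for 24 h. MTT (0.5 mg/mL in PBS) added for 40 min at 37 °C; formazan dissolved in DMSO, A570 read. Viability as % of untreated control; triplicate.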

B16-F10 = experiment: (§4) Antimelanogenic activity in mouse B16/F10 cells assessed as inhibition of alpha-MSH-induced melanin formation at 1 mM after 24 hrs by ELISA relative to control; assay type: functional
How it was run: (§5)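 B16/F10 cells seeded 1 × 10^5 per well, grown 48 h at 37 °C, 5% CO2; stimulated with 100 nM α-MSH for 24 h, then exposed to 1 mM test agent (kojic acid reference) for 24 h. After PBS washes, pellets dissolved in 1 N NaOH/10% DMSO, 1 h at 80 °C; A405 read. Content = sample/control × 100%; triplicate, mean ± SD.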

[6] = as §4; assay type: functional; settings: B16-F10, 24 h; how it was run: as §5
[7] = Cytotoxicity against mouse B16/F10 cells at 2 mM after 24 hrs by MTT assay; assay type: cell-based; settings: b16-f10, 24 h, 2000 µM; how it was run: as §3
Tyrosinase [8] = molecular target: T2, Tyrosinase; experiment: Noncompetitive inhibition of mushroom tyrosinase-mediated L-tyrosine oxidation assessed as enzyme-inhibitor complex after 10 mins by Lineweaver-Burk plot analysis
[9] = molecular target: T1, Tyrosinase (Agaricus bisporus); experiment: Noncompetitive inhibition of mushroom tyrosinase-mediated L-tyrosine oxidation assessed as enzyme-substrate-inhibitor complex after 10 mins by Lineweaver-Burk plot analysis

Structure (SMILES)	inhibition [1]	IC50 (Tyrosinase [2]) [µM]	inhibition at 1000 µM [6] [%]	other results
COC(=O)C(Cn1ccn(C)c1=S)NC(=O)OC(C)(C)C (stereo not drawn)	inactive	–	–	–
COC(=O)C(N)Cn1ccn(C)c1=S (stereo not drawn)	inactive	–	–	–
Cn1ccn(CC(N)C(=O)O)c1=S (stereo not drawn)	inactive	–	–	–
Sc1ncc[nH]1	Dose-dependent effect	4110	–	Ki (Tyrosinase [3]): 570 µM; Kis [4]: 2.8 mM; Activity [5]: Toxic; inhibition (B16-F10): Active
Cn1ccnc1S [METHIMAZOLE]	Dose-dependent effect	–	88.7	Kis [4]: 1.91 mM
Cn1cc[nH]c1=S [METHIMAZOLE]	–	1430	–	Ki (Tyrosinase [3]): 470 µM; Activity [7]: Toxic
Cn1ccn(C(=O)OC(C)(C)C)c1=S	Dose-dependent effect	1450	49.3	Ki (Tyrosinase [8]): 1750 µM; Kis [9]: 1.75 mM; Activity [5]: Non-toxic; Activity [7]: Non-toxic
O=c1cc(CO)occ1O [KOJIC ACID]	–	–	56.9	–
